Experimental data collected from several papers.
Each line is one published result; the experiments were not run side by side.
Target: Phosphatidylinositol 4,5-bisphosphate 3-kinase catalytic subunit gamma isoform (PIK3CG, Homo sapiens, UniProt P48736)

Structure (SMILES) | effect on | technique | tested at | remaining binding [%]
COc1ncc2cc3ccccc3nc2c1C#N | cell-free assay | competition with immobilised ligand | 5 µM | 100
O=C(O)[C@@H]1[C@@H](Cn2nnc3ccccc3c2=O)CC[C@H]1C(=O)c1ccc(OCCC2CCOCC2)cc1 | cell-free assay | competition with immobilised ligand | 1 µM | 100
COc1cnc(Nc2cccc(S(N)(=O)=O)c2)nc1N1CCN(c2ccccc2)CC1 | binding | competition with immobilised ligand | 1 µM | 94
CCCOc1ccc([C@H]2[C@H](C(=O)O)[C@@H](c3ccc4c(c3)OCO4)CN2CC(=O)Nc2c(CC)cccc2CC)cc1 | cell-free assay | competition with immobilised ligand | 1 µM | 68
O=C(NCC1CCOCC1)c1n[nH]cc1NC(=O)c1c(F)cccc1F | binding | competition with immobilised ligand | 1 µM | 100
N#Cc1ccc(Nc2ccc3[nH]c(=O)[nH]c3c2)c(Cl)c1 | cell-free assay | competition with immobilised ligand | 1 µM | 92
F[C@@H]1CCN(c2nccc(-c3cnn4ncccc34)n2)C1 | binding |  | 1 µM | 100
COc1cnc(Nc2cccc(S(N)(=O)=O)c2)nc1N1CCN(c2ccccc2)C(=O)C1 | binding | competition with immobilised ligand | 1 µM | 34
C[C@H]1CCN(c2nccc(-c3cnn4ncccc34)n2)C1 | binding |  | 1 µM | 82
CC(C)CC(=O)N1CCc2nc(-c3ccc(Br)cc3)nc(N(C)Cc3ccccc3)c2C1 | cell-free assay | competition with immobilised ligand | 0.1 µM | 100
CN(C)c1nccc(-c2cnc3ncccn23)n1 | binding |  | 1 µM | 39
COC(=O)Nc1nc2ccc(C(=O)c3ccccc3)cc2[nH]1 | cell-free assay | competition with immobilised ligand | 10 µM | 18
C[C@H](c1cccc(C#N)c1)n1cc(Cl)cc(C(N)=O)c1=N | cell-free assay | competition with immobilised ligand | 1 µM | 98
Cc1cnc(Nc2ccc(C(=O)N3CCC(N4CCCC4)CC3)cc2)nc1-c1cc2ccccc2s1 | binding | competition with immobilised ligand | 1 µM | 81
CN(CCCC(F)(F)F)c1nccc(-c2cnn3ncccc23)n1 | binding |  | 1 µM | 100
C[C@@]1(Cc2ccc(C#N)cc2)C(=O)N(c2cc(Cl)cc(Cl)c2)c2ncc(C(=O)NC3(c4nc(C5CCC5)no4)CC3)n21 | cell-free assay | competition with immobilised ligand | 1 µM | 95
C[C@@H](c1ccc(-n2cnc3c(N)ncnc32)cc1)N1CCc2nn(C)c(Cc3ccccc3)c2C1=O | binding | competition with immobilised ligand | 0.1 µM | 85
C=CC(=O)N1CCC(C(=O)NCC(=O)N2CCN(c3nc(-c4cnc(N)nc4C(F)F)nc(N4CCOCC4)n3)CC2)CC1 | binding | competition with immobilised ligand | 1 µM | 0.1
N[C@@H]1CCN(c2nccc(-c3cnn4ncccc34)n2)C1 | binding |  | 1 µM | 100
O=C(c1ccc(Nc2nccc(-c3cc4ccccc4s3)n2)cc1)N1CCC(N2CCCC2)CC1 | binding | competition with immobilised ligand | 1 µM | 27
CCCCN(CCCC)C(=O)CN1C[C@H](c2cc(OC)c3c(c2)OCO3)[C@@H](C(=O)O)[C@@H]1CC(C)(C)CCC | cell-free assay | competition with immobilised ligand | 1 µM | 76.9
CN(C)c1ncc(F)c(-c2cnn3ncccc23)n1 | binding |  | 1 µM | 90
N#Cc1ccccc1CSc1nnc2c(n1)[nH]c1ccccc12 | binding | competition with immobilised ligand | 10 µM | 100
O=C(NCCCN1CCOCC1)c1ccc(Nc2nccc(-c3cc4ccccc4s3)n2)cc1 | binding | competition with immobilised ligand | 1 µM | 20
